Our source for the inhibition and IC50 values is ChEMBL document CHEMBL4480458, “Synthesis and Anti-inflammatory Evaluation of ( R)-, ( S)-, and (±)-Sanjuanolide Isolated from Dalea frutescens” (J Nat Prod, 2019).

Active and inactive are the calls of the source. No cut-off for these calls is given here.

Format in all cases: functional, cell-based
For experiment [1], the system named is RAW264.7. Nature of the experiment: Antiinflammatory activity in mouse RAW264.7 cells assessed as inhibition of LPS-induced ICAM1 mRNA expression pretreated for 30 mins followed by LPS-stimulation and measured after 24 hrs by trizol reagent based qRT-PCR analysis. In a few lines:
(§1)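 RAW 264.7 macrophages were grown in DMEM with 10% FBS and penicillin/streptomycin at 37 °C, 5% CO2. Cells were plated at 7.0 × 10^5/plate and incubated overnight, then pretreated 30 min with compound at 2.5 or 10 μM before LPS at 1.0 μg/mL for 24 h. Total RNA was extracted and qPCR was run, with each gene normalized to β-actin. Values are % of LPS control, mean ± SEM of three independent experiments, Student's t test.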
Background: In qPCR the cycle at which signal appears reflects the starting amount.

Experiment [2] relates to RAW264.7. Nature of the experiment: Antiinflammatory activity in mouse RAW264.7 cells assessed as inhibition of LPS-induced IL1beta mRNA expression pretreated for 30 mins followed by LPS-stimulation and measured after 24 hrs by trizol reagent based qRT-PCR analysis. In a few lines:
as §1

The subject of experiment [3] is RAW264.7. The experiment can be described thus: Antiinflammatory activity in mouse RAW264.7 cells assessed as inhibition of LPS-induced COX2 mRNA expression pretreated for 30 mins followed by LPS-stimulation and measured after 24 hrs by trizol reagent based qRT-PCR analysis. Put shortly: as §1
Experiment [4] deals with RAW264.7. The experiment can be described thus: Antiinflammatory activity in mouse RAW264.7 cells assessed as inhibition of LPS-induced […] mRNA expression pretreated for 30 mins followed by LPS-stimulation and measured after 24 hrs by trizol reagent based qRT-PCR analysis. In a few lines:
as §1

Experiment [5] relates to RAW264.7. The experiment can be described thus: Antiinflammatory activity in mouse RAW264.7 cells assessed as inhibition of LPS-induced TNFalpha production pretreated for 30 mins followed by LPS-stimulation and measured after 24 hrs by ELISA. In a few lines:
(§2)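 RAW 264.7 cells were seeded at 400 000 per well in DMEM and held for 24 h at 37 °C, 5% CO2. They were pretreated 30 min with vehicle or compound at 1, 2.5, 5 or 10 μM, then stimulated with LPS at 0.5 μg/mL for 24 h. Supernatant cytokine was measured by ELISA. IC50 was taken from the concentration series, and significance was tested against LPS vehicle.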
In general terms: ELISA stands for enzyme-linked immunosorbent assay.

The subject of experiment [6] is RAW264.7. The experiment can be described thus: Antiinflammatory activity in mouse RAW264.7 cells assessed as inhibition of LPS-induced IL-6 production pretreated for 30 mins followed by LPS-stimulation and measured after 24 hrs by ELISA. Put shortly: as §2
Experiment [7] concerns RAW264.7. The experiment can be described thus: Antiinflammatory activity in mouse RAW264.7 cells assessed as inhibition of LPS-induced TNFalpha mRNA expression pretreated for 30 mins followed by LPS-stimulation and measured after 24 hrs by trizol reagent based qRT-PCR analysis. In a few lines: as §1
The subject of experiment [8] is RAW264.7. The experiment can be described thus: Antiinflammatory activity in mouse RAW264.7 cells assessed as inhibition of LPS-induced IL-6 mRNA expression pretreated for 30 mins followed by LPS-stimulation and measured after 24 hrs by trizol reagent based qRT-PCR analysis. In a few lines:
as §1

As usually defined, the IC50 is the concentration that gives 50% inhibition. Turning to `C=C(C)C(O)Cc1c(O)ccc(C(=O)/C=C/c2ccccc2)c1O` (racemic), the inhibition entry in experiment [1], in experiment [2], in experiment [3], in experiment [4], in experiment [7] and in experiment [8] was “Active” throughout. Further, the IC50 in experiment [5] is 1600 nM; in experiment [6], 1100 nM.
Turning to `C=C(C)[C@@H](O)Cc1c(O)ccc(C(=O)/C=C/c2ccccc2)c1O`, the inhibition result in experiment [5] and in experiment [6] was “inactive” throughout.
`C=C(C)[C@H](O)Cc1c(O)ccc(C(=O)/C=C/c2ccccc2)c1O`: the inhibition entry in experiment [1], in experiment [2], in experiment [3], in experiment [4], in experiment [7] and in experiment [8] was “Active” in each case. In addition, the 50% inhibitory concentration (IC50) in experiment [5] worked out at 1200 nM; in experiment [6], 1100 nM.
